Hits are enriched below; roughly 2.8% of the tested compounds scored in any of these assays.
mABHD4 FP = inhibits mouse alpha/beta hydrolase domain 4. AID 720543. 0.54% of 370,000 active. Q8VD66. purified mABHD4, FP-Rh probe fluorescence polarization. inhibition, % at 8.92 µM;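 active = inhibition exceeding the mean over every tested compound plus 3 SD, cut at about 30% in these data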;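 also: 0% = plate median of compound wells and 100% = S159A mutant with DMSO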
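Test system: mABHD4 protein | Buffer or medium: HEPES pH 7.0 buffer, 150 mM NaCl, 0.01% Pluronic F-127 | Probe or stimulus: FP-Rh fluorescent activity-based probe, added after compound pre-incubation | Timing: Pre-incubation 45 min, probe exposure 60 min, at 25 °C | Technique: Fluorescence polarization, excitation 525 nm, emission 598 nm, BODIPY TMR filters | Repeats: Single well per compound (singlicate)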
PAFAH1B3 FP inh = PAFAH1B3 (human) inhibition. 0.28% of 340,000 active. AID 492972. recombinant PAFAH1B3, FP-rhodamine probe, fluorescence polarization. inhibition, % at 3.39 µM;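 active = inhibition above the screen-wide average of all tested compounds plus 3 SD, cut at about 25% in these data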;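 also: 0% = enzyme with DMSO only and 100% = wells lacking PAFAH1B3 protein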
pPAFAH inh = inhibitors of human plasma PAF acetylhydrolase (pPAFAH); inhibition, % at 3.39 µM; 1.5% of 330,000 active; recombinant pPAFAH, FP-rhodamine probe fluorescence polarization; Q13093;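 active = inhibition above the mean inhibition across the screen plus 3 SD, cut at about 25% in these data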;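 also: inhibitors block binding of the rhodamine activity-based probe so polarization drops; 0% = enzyme with DMSO and 100% = wells lacking pPAFAH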
PAFAH2 FP inh = inhibitors of human PAFAH2. recombinant PAFAH2, FP-rhodamine activity probe, fluorescence polarization. inhibition, % at 3.39 µM. 0.99% of 340,000 active;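 active = inhibition above the mean over all tested compounds plus 3 SD, cut at about 30% in these data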;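 also: inhibitors block probe labeling of enzyme so polarization drops; 0% = enzyme with DMSO and 100% = wells lacking PAFAH2 protein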
PAFAH1B2 inh = PAFAH1B2 (human) inhibition; P68402; recombinant PAFAH1B2, FP-rhodamine activity probe, fluorescence polarization; inhibition, % at 3.39 µM; 1.2% of 340,000 active;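 active = inhibition above the mean of all tested compounds plus 3 SD, cut at about 24% in these data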;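 also: 0% = enzyme with DMSO and 100% = wells lacking PAFAH1B2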
HTRA1 inh = HTRA1 (human) protease inhibition; Q92743; recombinant HTRA1, FP-rhodamine activity-based probe, fluorescence polarization; 0.5% of 340,000 active; inhibition, % at 5.96 µM; AID 504803; in the data active = inhibition above about 36%;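 also: 0% = enzyme with DMSO and 100% = wells lacking enzyme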
Target sequence (Q92743 whole entry, looked up): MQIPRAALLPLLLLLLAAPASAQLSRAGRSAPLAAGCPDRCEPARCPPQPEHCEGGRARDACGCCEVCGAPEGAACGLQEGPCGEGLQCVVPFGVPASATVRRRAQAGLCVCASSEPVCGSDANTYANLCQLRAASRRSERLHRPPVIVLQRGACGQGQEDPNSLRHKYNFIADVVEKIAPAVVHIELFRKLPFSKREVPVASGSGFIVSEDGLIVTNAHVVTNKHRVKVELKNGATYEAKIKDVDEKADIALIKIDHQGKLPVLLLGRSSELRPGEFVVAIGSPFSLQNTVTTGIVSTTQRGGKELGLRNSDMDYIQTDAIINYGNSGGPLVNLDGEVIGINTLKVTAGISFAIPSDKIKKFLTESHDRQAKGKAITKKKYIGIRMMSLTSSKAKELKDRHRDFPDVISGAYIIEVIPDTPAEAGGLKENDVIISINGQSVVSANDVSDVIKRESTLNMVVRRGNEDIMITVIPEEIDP
Starred values were filed as active, the others as inactive; · = not tested or not shown.

SMILES	mABHD4 FP	PAFAH1B3 FP inh	pPAFAH inh	PAFAH2 FP inh	PAFAH1B2 inh	HTRA1 inh
COC(=O)N1CCCC1c1cccc2[nH]cc(C)c12 (configuration not stated)	0	·	·	·	·	·
O=C(CCc1ccccc1)Nc1nc2nc(-c3ccccc3)cc(=O)n2[nH]1	-11	12	-4	5	27*	-12
CCC(C)CCCCCCCCCCC(=O)O (configuration not stated)	-2	14	7	9	48*	-10
CC(/C=N/NC(=O)NC1CCCCC1)=C\c1ccccc1	-2	12	29*	0	1	-16
Cc1ccc(-c2nn3c(C)nnc3c3ccccc23)cc1S(=O)(=O)NC(C)c1ccccc1 (configuration not stated)	-14	4	4	-10	26*	-21
C=CCN1C[C@@H](COCc2ccccc2)Oc2cccc(F)c2S1(=O)=O	-6	·	·	·	·	·
CC(=O)c1cc(-c2ccc([N+](=O)[O-])cc2)c(=O)n2c1CCC2	2	·	·	·	·	·
COc1cc(/C=C2\CCCc3c2nc2ccccc2c3C(=O)O)cc([N+](=O)[O-])c1O	29	16	32*	25	1	6
CCOc1ccc(NS(=O)(=O)c2ccc(C(=O)N(C)CC(=O)Nc3ccc(C)cc3)cc2)cc1	-4	2	33*	9	0	-14
C/C(=N\OCc1nc2ccccc2c(=O)n1/N=C/c1cc([N+](=O)[O-])ccc1O)c1ccccc1	3	18	62*	25	0	30
CCN1Cc2nnn(Cc3ccccc3)c2-c2ccccc2S1(=O)=O	0	·	·	·	·	·
NC(=O)C1CCCN(S(=O)(=O)c2ccc(Br)cc2)C1 (configuration not stated)	-5	3	1	15	28*	-5
COc1ccc(-c2cc(-c3ccco3)[nH]c(=O)c2C#N)cc1	13	5	30*	19	6	10
CCC(=O)Nc1nc(C)c(-c2csc(Nc3cccc(O)c3)n2)s1	-3	12	32*	13	10	12
CSCC(=O)NC1CCCN(C2Cc3ccccc3C2)C1 (configuration not stated)	10	-4	2	6	4	-1
CCOC(=O)C1=C(COC(=O)c2ccc([N+](=O)[O-])s2)NC(=O)NC1C (configuration not stated)	-7	52*	4	36*	11	36
Cc1cc(C(=O)OCC(=O)N2CC(=O)Nc3ccccc32)c(C)n1-c1ccccc1	-2	-4	22	1	2	-13
COc1ccc(C(=O)c2sc3nc(-c4ccccc4)ccc3c2N)cc1OC	-1	2	30*	8	8	-5
CCC(=O)N[C@H]1C[C@@H]2O[C@@H](CO)CC[C@@H]2O[C@@H]1CCc1ccc(-c2cccc(OC)c2)cc1	-6	·	·	·	·	·
CC1(OC(=O)c2cccs2)C(=O)C=C2C=C(c3ccc(C#N)cc3)OC=C2C1=O (configuration not stated)	·	·	45*	·	·	·
C=CCN(CC#Cc1ccc(C)cc1)Cc1ccc(OC)cc1OC	3	·	·	·	·	·
C[C@H](O)[C@@H]1CN2CCc3c([nH]c4c(-c5ccc6c(c5)OCO6)cccc34)[C@@H]2C[C@@H]1N(C)C(=O)c1ccco1	2	·	·	·	·	·
Nc1ccc(O)c(-c2nc3ccccc3s2)c1	29	8	34*	2	0	25
CCN1/C(=C/C=C/c2oc3ccc4ccccc4c3[n+]2CC)Oc2ccc3ccccc3c21	·	·	42*	·	·	·
O=C(Cn1nc(Br)nc1Br)c1ccccc1	-13	47*	4	52*	29*	-11
SMILES	mABHD4 FP	PAFAH1B3 FP inh	pPAFAH inh	PAFAH2 FP inh	PAFAH1B2 inh	HTRA1 inh
O=Nc1ccc(O)c2ncccc12	0	8	6	10	10	9
CCCCCCCCN1CCS(=O)(=O)N(Cc2ccc(F)cc2)C(C(=O)OC)C1 (configuration not stated)	2	·	·	·	·	·
O=C(O)CN1CCN(Cc2ccccc2Cl)C1=O	5	-2	1	-9	-2	-2
Cc1ccccc1Cn1cc(COC(=O)NCCc2ccccc2)nn1	5	·	·	·	·	·
CCc1cc2cc(C)ccc2nc1SCC(=O)NC1CCCC1	-3	6	30*	-22	4	-15
CCC(=O)OC1(C)C(=O)C=C2C=C(CCCCNC(=O)OC(C)(C)C)OC=C2C1=O (configuration not stated)	·	·	30*	·	·	·
COC(=O)C1CCCN(C(=O)C2CCN(S(=O)(=O)c3ccccc3[N+](=O)[O-])CC2)C1 (configuration not stated)	2	·	·	·	·	·
CC1CCN(S(=O)(=O)c2cccc(C(=O)N(Cc3ccccc3)c3ccccn3)c2)CC1	-3	5	0	3	25*	6
Cn1c2ccccc2c2cc(/C=N/NC(=O)c3ccc(N)cc3)ccc21	18	12	31*	-5	12	0
Cc1cccc2sc(NC(=O)C3CCCO3)nc12 (configuration not stated)	-3	2	7	-6	0	-7
O=C(CCNC(=O)C1CCN(S(=O)(=O)c2ccc(F)cc2)CC1)NCc1ccc(F)cc1	7	7	4	6	27*	3
CC(C)(C)c1ccc(C(=O)CC(=O)c2cc(Cl)ccc2O)cc1	0	4	-2	-6	0	-13
COC(=O)[C@]12C[C@H](CC(=O)N3CCSCC3)C(=O)N(Cc3ccc(Cl)cc3Cl)C1=C[C@H](COCc1ccccc1)O[C@@H]2C	-13	·	·	·	·	·
Cc1ccc(NC2=C(Cl)C(=O)c3ccccc3C2=O)cc1	12	16	6	9	9	5
O=C1CC(N2CCCN(Cc3ccccc3)CC2)=NC(=O)N1c1ccc(Br)cc1	-4	·	·	·	·	·
COc1cccc(C(=O)n2ccc3ccc(-c4ccc5ccn(Cc6ccc(C#N)cc6)c5c4)cc32)c1	-14	·	·	·	·	·
O=C1C(O)=C(O)C(=O)c2ccccc21	24	30*	10	15	3	9
CC1Cc2ccccc2N1C(=O)COC(=O)CSc1ccc(F)cc1 (configuration not stated)	2	-5	12	1	26*	-12
COc1ccc(OC)c(S(=O)(=O)N2CCCCC2C(=O)N2CCN(Cc3ccc(F)cc3)CC2)c1 (configuration not stated)	5	·	·	·	·	·
O=S(=O)(c1ccc(F)cc1)n1c(CN2CCOCC2)nc2ccccc21	-5	·	·	·	·	·
COc1ccc(C)cc1NC(=O)c1ccc(NS(=O)(=O)c2c(C)noc2C)cc1	-14	6	15	-5	0	6
Cc1c(NC(=O)C(C)OC(=O)C23CC4CC(CC(Br)(C4)C2)C3)c(=O)n(-c2ccccc2)n1C (configuration not stated)	4	2	-8	-3	48*	-24
COC(=O)C(C(=O)OC)[C@H]1C=C[C@@H](C(=O)NS(=O)(=O)c2ccc(C)cc2)N(C(C)=O)C1	7	·	·	·	·	·

High-throughput results: PubChem BioAssay, The Scripps Research Institute Molecular Screening Center
